Laboratory results: ChEMBL document CHEMBL5724801, “EUbOPEN Chemogenomics Library - Multiplex” (2024)
Several values for one entry are separate records, joined by “and”; a condition that tells them apart may be missing. Identical values can stand only once.

Test system: Fibroblast
Assay: Multiplex assay against human fibroblast
Format: toxicity, cell-based
Method in brief: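 Live cells were stained at seeding with Hoechst33342, BioTracker Green Microtubule Cytoskeleton Dye, MitoTracker Red and Annexin V Alexa Fluor 680, then imaged on a CQ1 microscope at 37°C and 5% CO2 after compound addition. CellPathfinder machine-learning gating split cells into Hoechst high-intensity objects or normal cells. Normal cells were split into healthy, pyknosed or fragmented nuclei, and pyknosed cells into mitotic or apoptotic. Tubulin, mitochondrial-mass and membrane-permeability phenotypes are per cents of healthy-nucleus cells.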

[1] = 12 h, 1 µM, compound concentration 1 uM
[2] = 12 h, 10 µM, compound concentration 10 uM
[3] = 24 h, 1 µM, compound concentration 1 uM
[4] = 24 h, 10 µM, compound concentration 10 uM
[5] = 48 h, 1 µM, compound concentration 1 uM
[6] = 48 h, 10 µM, compound concentration 10 uM

COCCCN1CCC(NC(=O)c2cc(Cl)c(N)c3c2OCC3)CC1 [PRUCALOPRIDE]
Population Apoptotic (%) [1]: 33% and 48% | Population Fragmented Nuclei (%) [1]: 20% and 31% | Population Healthy Nuclei (%) [1]: 62% and 48% | Population Hoechst High Intensity Objects (%) [1]: 3% and 4% | Population Membrane Permeable-Phenotype (%) [1]: 0% and 5% | Population Mitochondria Different-Phenotype (%) [1]: 3% and 8% | Population Mitotic Cells (%) [1]: 66% and 52% | Population Normal (%) [1]: 96% and 95% | Population Pyknosed Nuclei (%) [1]: 16% and 20% | Population Tubulin-Different-Phenotype (%) [1]: 30% and 51% | Total Cell Count [1]: 132 and 130 | Population Apoptotic (%) [2]: 30% and 35% | Population Fragmented Nuclei (%) [2]: 12% and 28% | Population Healthy Nuclei (%) [2]: 66% and 46% | Population Hoechst High Intensity Objects (%) [2]: 0% and 11% | Population Membrane Permeable-Phenotype (%) [2]: 1% and 7% | Population Mitochondria Different-Phenotype (%) [2]: 7% and 3% | Population Mitotic Cells (%) [2]: 70% and 64% | Population Normal (%) [2]: 99% and 88% | Population Pyknosed Nuclei (%) [2]: 20% and 25% | Population Tubulin-Different-Phenotype (%) [2]: 31% and 55% | Total Cell Count [2]: 144 and 153 | Population Apoptotic (%) [3]: 48% and 72% | Population Fragmented Nuclei (%) [3]: 20% and 36% | Population Healthy Nuclei (%) [3]: 57% and 49% | Population Hoechst High Intensity Objects (%) [3]: 2% and 7% | Population Membrane Permeable-Phenotype (%) [3]: 0% and 7% | Population Mitochondria Different-Phenotype (%) [3]: 3% and 4% | Population Mitotic Cells (%) [3]: 51% and 27% | Population Normal (%) [3]: 97% and 92% | Population Pyknosed Nuclei (%) [3]: 21% and 14% | Population Tubulin-Different-Phenotype (%) [3]: 25% and 50% | Total Cell Count [3]: 136 and 138 | Population Apoptotic (%) [4]: 63% and 30% | Population Fragmented Nuclei (%) [4]: 10% and 24% | Population Healthy Nuclei (%) [4]: 74% and 57% | Population Hoechst High Intensity Objects (%) [4]: 6% and 5% | Population Membrane Permeable-Phenotype (%) [4]: 1% and 11% | Population Mitochondria Different-Phenotype (%) [4]: 6% and 3% | Population Mitotic Cells (%) [4]: 36% and 69% | Population Normal (%) [4]: 93% and 94% | Population Pyknosed Nuclei (%) [4]: 15% and 18% | Population Tubulin-Different-Phenotype (%) [4]: 30% and 56% | Total Cell Count [4]: 128 and 148 | Population Apoptotic (%) [5]: 50% | Population Fragmented Nuclei (%) [5]: 25% and 36% | Population Healthy Nuclei (%) [5]: 60% and 49% | Population Hoechst High Intensity Objects (%) [5]: 4% and 2% | Population Membrane Permeable-Phenotype (%) [5]: 2% and 3% | Population Mitochondria Different-Phenotype (%) [5]: 3% and 6% | Population Mitotic Cells (%) [5]: 50% | Population Normal (%) [5]: 95% and 97% | Population Pyknosed Nuclei (%) [5]: 14% and 13% | Population Tubulin-Different-Phenotype (%) [5]: 38% and 53% | Total Cell Count [5]: 146 and 132 | Population Apoptotic (%) [6]: 64% and 62% | Population Fragmented Nuclei (%) [6]: 22% and 34% | Population Healthy Nuclei (%) [6]: 66% and 48% | Population Hoechst High Intensity Objects (%) [6]: 2% and 6% | Population Membrane Permeable-Phenotype (%) [6]: 1% and 7% | Population Mitochondria Different-Phenotype (%) [6]: 6% and 7% | Population Mitotic Cells (%) [6]: 35% and 37% | Population Normal (%) [6]: 97% and 93% | Population Pyknosed Nuclei (%) [6]: 10% and 17% | Population Tubulin-Different-Phenotype (%) [6]: 38% and 57% | Total Cell Count [6]: 136 and 146

c1ccc2nc(N3CCNCC3)ccc2c1 [QUIPAZINE]
Population Apoptotic (%) [1]: 13.95% and 10% | Population Fragmented Nuclei (%) [1]: 15.05% and 6.28% | Population Healthy Nuclei (%) [1]: 64.08% and 79.23% | Population Hoechst High Intensity Objects (%) [1]: 0% | Population Membrane Permeable-Phenotype (%) [1]: 2.27% and 0.61% | Population Mitochondria Different-Phenotype (%) [1]: 9.09% and 6.71% | Population Mitotic Cells (%) [1]: 86.05% and 90% | Population Normal (%) [1]: 100% | Population Pyknosed Nuclei (%) [1]: 20.87% and 14.49% | Population Tubulin-Different-Phenotype (%) [1]: 9.09% and 19.51% | Total Cell Count [1]: 206 and 207 | Population Fragmented Nuclei (%) [2]: 10.34% and 8.29% | Population Healthy Nuclei (%) [2]: 70.94% and 74.63% | Population Hoechst High Intensity Objects (%) [2]: 0% | Population Membrane Permeable-Phenotype (%) [2]: 3.47% and 5.23% | Population Mitotic Cells (%) [2]: 94.74% and 74.29% | Population Normal (%) [2]: 100% | Population Pyknosed Nuclei (%) [2]: 18.72% and 17.07% | Population Tubulin-Different-Phenotype (%) [2]: 13.19% and 23.53% | Total Cell Count [2]: 203 and 205 | Population Apoptotic (%) [3]: 15.79% and 12% | Population Fragmented Nuclei (%) [3]: 7.37% and 6.28% | Population Healthy Nuclei (%) [3]: 75.12% and 82.51% | Population Hoechst High Intensity Objects (%) [3]: 0% | Population Membrane Permeable-Phenotype (%) [3]: 4.91% and 2.72% | Population Mitochondria Different-Phenotype (%) [3]: 6.75% and 7.61% | Population Mitotic Cells (%) [3]: 84.21% and 88% | Population Normal (%) [3]: 100% | Population Pyknosed Nuclei (%) [3]: 17.51% and 11.21% | Population Tubulin-Different-Phenotype (%) [3]: 11.04% and 17.93% | Total Cell Count [3]: 217 and 223 | Population Apoptotic (%) [4]: 17.65% and 35.71% | Population Fragmented Nuclei (%) [4]: 10.5% and 7.62% | Population Healthy Nuclei (%) [4]: 73.97% and 79.82% | Population Hoechst High Intensity Objects (%) [4]: 0% | Population Membrane Permeable-Phenotype (%) [4]: 3.7% and 3.37% | Population Mitochondria Different-Phenotype (%) [4]: 3.09% and 6.74% | Population Mitotic Cells (%) [4]: 82.35% and 64.29% | Population Normal (%) [4]: 100% | Population Pyknosed Nuclei (%) [4]: 15.53% and 12.56% | Population Tubulin-Different-Phenotype (%) [4]: 16.05% and 25.84% | Total Cell Count [4]: 219 and 223 | Population Apoptotic (%) [5]: 57.14% and 58.33% | Population Fragmented Nuclei (%) [5]: 12.6% and 5.91% | Population Healthy Nuclei (%) [5]: 82.06% and 88.64% | Population Hoechst High Intensity Objects (%) [5]: 0% | Population Membrane Permeable-Phenotype (%) [5]: 2.33% and 4.1% | Population Mitotic Cells (%) [5]: 42.86% and 41.67% | Population Normal (%) [5]: 100% | Population Pyknosed Nuclei (%) [5]: 5.34% and 5.45% | Population Tubulin-Different-Phenotype (%) [5]: 4.19% and 11.79% | Total Cell Count [5]: 262 and 220 | Population Apoptotic (%) [6]: 35.71% and 45% | Population Fragmented Nuclei (%) [6]: 10.74% and 6.5% | Population Healthy Nuclei (%) [6]: 84.07% and 85.37% | Population Hoechst High Intensity Objects (%) [6]: 0% | Population Membrane Permeable-Phenotype (%) [6]: 1.32% and 4.76% | Population Mitochondria Different-Phenotype (%) [6]: 6.61% and 0.48% | Population Mitotic Cells (%) [6]: 64.29% and 55% | Population Normal (%) [6]: 100% | Population Pyknosed Nuclei (%) [6]: 5.19% and 8.13% | Total Cell Count [6]: 270 and 246

CCC(=O)N1CCN(c2ccc(-n3c(=O)ccc4cnc5ccc(-c6cnc7ccccc7c6)cc5c43)cc2C(F)(F)F)CC1 [TORIN1]
Population Healthy Nuclei (%) [2]: 60% and 44% | Population Membrane Permeable-Phenotype (%) [2]: 1% | Population Mitochondria Different-Phenotype (%) [2]: 5% and 0% | Population Mitotic Cells (%) [2]: 72% and 65% | Population Normal (%) [2]: 94% and 90% | Population Tubulin-Different-Phenotype (%) [2]: 62% and 64% | Total Cell Count [2]: 155 and 131 | Population Healthy Nuclei (%) [4]: 57% | Population Membrane Permeable-Phenotype (%) [4]: 0% | Population Mitochondria Different-Phenotype (%) [4]: 10% and 5% | Population Mitotic Cells (%) [4]: 66% and 56% | Population Normal (%) [4]: 96% and 93% | Population Tubulin-Different-Phenotype (%) [4]: 62% and 59% | Total Cell Count [4]: 137 and 128 | Population Apoptotic (%) [6]: 80% | Population Healthy Nuclei (%) [6]: 72% and 62% | Population Membrane Permeable-Phenotype (%) [6]: 0% and 8% | Population Mitotic Cells (%) [6]: 20% and 46% | Population Normal (%) [6]: 96% and 95% | Population Pyknosed Nuclei (%) [6]: 10% | Population Tubulin-Different-Phenotype (%) [6]: 67% and 61% | Total Cell Count [6]: 127 and 136

CC(C)(C)c1ccc(S(=O)(=O)Nc2ccc(Cl)cc2C(=O)c2cc[n+]([O-])cc2)cc1 [VERCIRNON]
Population Apoptotic (%) [1]: 63% and 50% | Population Fragmented Nuclei (%) [1]: 19% and 27% | Population Healthy Nuclei (%) [1]: 65% and 46% | Population Hoechst High Intensity Objects (%) [1]: 2% and 7% | Population Membrane Permeable-Phenotype (%) [1]: 1% and 6% | Population Mitochondria Different-Phenotype (%) [1]: 3% and 1% | Population Mitotic Cells (%) [1]: 36% and 50% | Population Normal (%) [1]: 97% and 92% | Population Pyknosed Nuclei (%) [1]: 15% and 25% | Population Tubulin-Different-Phenotype (%) [1]: 20% and 41% | Total Cell Count [1]: 148 and 152 | Population Apoptotic (%) [2]: 59% and 48% | Population Fragmented Nuclei (%) [2]: 14% and 30% | Population Healthy Nuclei (%) [2]: 64% and 44% | Population Hoechst High Intensity Objects (%) [2]: 3% and 5% | Population Membrane Permeable-Phenotype (%) [2]: 3% and 8% | Population Mitochondria Different-Phenotype (%) [2]: 1% and 10% | Population Mitotic Cells (%) [2]: 40% and 51% | Population Normal (%) [2]: 96% and 94% | Population Pyknosed Nuclei (%) [2]: 21% and 25% | Population Tubulin-Different-Phenotype (%) [2]: 46% and 66% | Total Cell Count [2]: 107 and 114 | Population Apoptotic (%) [3]: 55% and 54% | Population Fragmented Nuclei (%) [3]: 23% and 25% | Population Healthy Nuclei (%) [3]: 62% and 57% | Population Hoechst High Intensity Objects (%) [3]: 0% and 7% | Population Membrane Permeable-Phenotype (%) [3]: 4% and 7% | Population Mitochondria Different-Phenotype (%) [3]: 1% | Population Mitotic Cells (%) [3]: 45% | Population Normal (%) [3]: 99% and 92% | Population Pyknosed Nuclei (%) [3]: 14% and 16% | Population Tubulin-Different-Phenotype (%) [3]: 27% and 40% | Total Cell Count [3]: 141 and 142 | Population Apoptotic (%) [4]: 66% and 41% | Population Fragmented Nuclei (%) [4]: 16% and 32% | Population Healthy Nuclei (%) [4]: 66% and 42% | Population Hoechst High Intensity Objects (%) [4]: 1% and 0% | Population Mitochondria Different-Phenotype (%) [4]: 2% and 9% | Population Mitotic Cells (%) [4]: 33% and 58% | Population Normal (%) [4]: 98% and 99% | Population Pyknosed Nuclei (%) [4]: 16% and 24% | Population Tubulin-Different-Phenotype (%) [4]: 40% and 82% | Total Cell Count [4]: 114 and 120 | Population Apoptotic (%) [5]: 61% and 62% | Population Fragmented Nuclei (%) [5]: 29% and 32% | Population Healthy Nuclei (%) [5]: 58% and 55% | Population Hoechst High Intensity Objects (%) [5]: 1% and 6% | Population Membrane Permeable-Phenotype (%) [5]: 1% and 6% | Population Mitochondria Different-Phenotype (%) [5]: 1% and 9% | Population Mitotic Cells (%) [5]: 38% and 37% | Population Normal (%) [5]: 98% and 93% | Population Pyknosed Nuclei (%) [5]: 12% and 11% | Population Tubulin-Different-Phenotype (%) [5]: 25% and 37% | Total Cell Count [5]: 151 and 145 | Population Apoptotic (%) [6]: 62% and 46% | Population Fragmented Nuclei (%) [6]: 22% and 42% | Population Healthy Nuclei (%) [6]: 64% and 46% | Population Hoechst High Intensity Objects (%) [6]: 2% and 4% | Population Mitochondria Different-Phenotype (%) [6]: 0% and 12% | Population Mitotic Cells (%) [6]: 37% and 53% | Population Normal (%) [6]: 97% and 95% | Population Pyknosed Nuclei (%) [6]: 13% and 11% | Population Tubulin-Different-Phenotype (%) [6]: 38% and 72% | Total Cell Count [6]: 120 and 122
